# Measurements reported in paper PMC4885662 (The Laryngoscope, 2014).
# Where two headings read alike, the source gives them in different places.
# Legend:
# inner hair cells = assay: Inner hair cell counts in organ of Corti whole-mounts; format: in vivo, guinea pig; conditions: 1.5 mg/kg systemic; after day 28
# Method in brief: (§1)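 Guinea pigs were dosed intratympanically (bulla filled; water for injection in the opposite ear) or intraperitoneally daily for 3 days. After the day-28 audiometry they were perfused with 4% buffered PFA. Cochleae were decapsulated and stained 30 min at room temperature with phalloidin-TRITC (0.3 µg/ml) and Hoechst 33342 (0.05 mg/ml), then imaged by confocal microscopy. Hair cells were counted in 3 random 200 μm segments per turn, as viable/(viable+missing) percentage.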
# guinea pigs [1] = format: in vivo, guinea pig; conditions: for Hearing threshold at 4 kHz / Hearing threshold at 8 kHz / Hearing threshold at 16 kHz / Hearing threshold at 32 kHz / Mean hearing threshold at 1 kHz / Mean hearing threshold at 2 kHz: day 28
# [2] = cited from earlier work
# outer hair cells = assay: Outer hair cell counts in organ of Corti whole-mounts; format: in vivo, guinea pig; conditions: for Outer hair cell counts, 2nd turn / Outer hair cell counts, 3rd turn / Outer hair cell counts, apex / Outer hair cell counts, basal turn: after day 28
# Method in brief: as §1
# [3] = Body weight after systemic application; format: in vivo, guinea pig
# guinea pigs [4] = format: in vivo, guinea pig; conditions: for Click threshold shift, difference as compared to the control group: single shot, vs water for injection ear
# peritoneum = assay: Histologic analysis of the peritoneum after i.p. application; format: in vivo, guinea pig; conditions: selected animals
smiles,measurement,setting,value
"CNCC(Cl)c1ccc(OC(C)=O)cc1.Cl (centres unmarked) [CpdA, 2-(4-acetoxyphenyl)-2-chloro-N-methyl-ethylammonium chloride]","Inner hair cell counts, 2nd turn",inner hair cells,99.6 ± 1.3%
same,"Inner hair cell counts, 3rd turn",inner hair cells,99.7 ± 1.2%
same,Hearing threshold at 4 kHz,guinea pigs [1]; 1 mM IT,57.5 dB SPL
same,Hearing threshold at 8 kHz,guinea pigs [1]; 1 mM IT,40.8 dB SPL
same,Hearing threshold at 16 kHz,guinea pigs [1]; 1 mM IT,32.5 dB SPL
same,Hearing threshold at 32 kHz,guinea pigs [1]; 1 mM IT,50 dB SPL
same,Mean hearing threshold at 1 kHz,guinea pigs [1]; 1 mM IT,56.7 dB SPL
same,Mean hearing threshold at 2 kHz,guinea pigs [1]; 1 mM IT,55 dB
same,Frequency-specific ABR threshold shift vs baseline,"guinea pigs [1]; 1.5 mg/kg intraperitoneally, day 21, p=0.048",5 dB
same,Hearing threshold at 4 kHz,guinea pigs [1]; 10 mM IT,49.2 dB SPL
same,Hearing threshold at 8 kHz,guinea pigs [1]; 10 mM IT,35 dB SPL
same,Hearing threshold at 16 kHz,guinea pigs [1]; 10 mM IT,35 dB SPL
same,Hearing threshold at 32 kHz,guinea pigs [1]; 10 mM IT,66.7 dB SPL
same,Mean hearing threshold at 1 kHz,guinea pigs [1]; 10 mM IT,44.2 dB SPL
same,Mean hearing threshold at 2 kHz,guinea pigs [1]; 10 mM IT,40 dB
same,Stability in buffered solutions,[2],instability
same,"Outer hair cell counts, 2nd turn",outer hair cells; 1 mM IT,99.5 ± 1.3%
same,"Outer hair cell counts, 3rd turn",outer hair cells; 1 mM IT,99.0 ± 3.5%
same,"Outer hair cell counts, apex",outer hair cells; 1 mM IT,95.2 ± 7.5%
same,"Outer hair cell counts, basal turn",outer hair cells; 1 mM IT,99.5 ± 1.4%
same,"Outer hair cell counts, 2nd turn",outer hair cells; 1.5 mg/kg systemic,99.8 ± 1.3%
same,"Outer hair cell counts, 3rd turn",outer hair cells; 1.5 mg/kg systemic,97.7 ± 6.4%
same,"Outer hair cell counts, apex",outer hair cells; 1.5 mg/kg systemic,93.8 ± 9.3%
same,"Outer hair cell counts, basal turn",outer hair cells; 1.5 mg/kg systemic,99.6 ± 1.2%
same,"Outer hair cell counts, 2nd turn",outer hair cells; 4.5 mg/kg systemic,99.7 ± 1.3%
same,"Outer hair cell counts, 3rd turn",outer hair cells; 4.5 mg/kg systemic,98.5 ± 3.5%
same,"Outer hair cell counts, apex",outer hair cells; 4.5 mg/kg systemic,98.5 ± 3.0%
same,"Outer hair cell counts, basal turn",outer hair cells; 4.5 mg/kg systemic,99.9 ± 0.6%
same,"Outer hair cell counts, 2nd turn",outer hair cells; 10 mM IT,98.4 ± 2.4%
same,"Outer hair cell counts, 3rd turn",outer hair cells; 10 mM IT,98.8 ± 3.3%
same,"Outer hair cell counts, apex",outer hair cells; 10 mM IT,97.7 ± 4.2%
same,"Outer hair cell counts, basal turn",outer hair cells; 10 mM IT,99.6 ± 1.3%
same,Loss of outer or inner hair cells,outer hair cells; any of the treatment groups (IT and systemic),did not result in a statistically significant loss
same,Body weight,[3],weight loss was also observed
same,"Click threshold shift, difference as compared to the control group",guinea pigs [4]; 1 mM IT,28 dB
same,"Difference in click threshold shift vs control, day 28",guinea pigs [4]; 1 mM IT,19 dB
same,Change in click hearing thresholds as compared to baseline,guinea pigs [4]; 1.5 mg/kg intraperitoneally on three consecutive days,did not result in clinically relevant or statistically significant changes
same,Change in click hearing thresholds as compared to baseline,guinea pigs [4]; 4.5 mg/kg intraperitoneally on three consecutive days,did not result in clinically relevant or statistically significant changes
same,"Click threshold shift, difference as compared to the control group",guinea pigs [4]; 10 mM IT,21 dB
same,"Difference in click threshold shift vs control, day 28",guinea pigs [4]; 10 mM IT,12 dB
same,Histologic analysis of the peritoneum,peritoneum,did not show any inflammatory or necrotic alterations
